Source: ChEMBL document CHEMBL1145166, “Dipeptides as effective prodrugs of the unnatural amino acid (+)-2-aminobicyclo[3.1.0]hexane-2,6-dicarboxylic acid (LY354740), a selective group II metabotropic glutamate receptor agonist” (J Med Chem, 2005)

What was measured:
[1] = Plasma concentration of LY-354740 in rats after oral administration of compound at a dose of 5 mg equiv 1/kg at 0.5 hr; type: ADME; details: rat
Method in brief: (§1)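 Male Fischer 344 rats (190–250 g), fasted overnight, food returned ~4 h postdose; single oral dose of prodrug molar-equivalent to 5 mg/kg parent, in pH 2.5 20 mM KHPO₄. Blood drawn at 0.5, 1 and 3 h; plasma stored at –20 °C or below until analysis. Three plasma samples per time point; parent and prodrug measured.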

[2] = Plasma concentration of LY-354740 in rats after oral administration of compound at a dose of 5 mg equiv 1/kg at 1 hr; type: ADME; details: rat; method in brief: as §1
[3] = Plasma concentration of LY-354740 in rats after oral administration of compound at a dose of 5 mg equiv 1/kg at 3 hr; type: ADME; details: rat; method in brief: as §1
Caco-2 = assay: Inhibition of radiolabeled glycylsarcosine (Gly-Sar) uptake into Caco-2 cells done for 15 min at 37 degree C with compound; type: functional, cell-based; details: Homo sapiens, Caco-2, 0.25 h
[4] = Inhibition of radiolabeled glycylsarcosine (Gly-Sar) uptake into chinese hamster ovary cells transfected with human PepT1 (CHO/hPepT1) done for 5-20 min at 37 degree C with compound; type: functional, cell-based; details: Cricetulus griseus
[5] = Area under concentration of compound in rats at a dose of 5 mg equiv 1/kg; type: ADME; details: rat, in vivo; method in brief: as §1
[6] = Plasma concentration of the prodrug and LY-354740 against the metabotropic glutamate receptor in rats after an oral dose of corresponding prodrug in 5 mg equiv 1/kg at 3 houre; type: ADME; details: rat; method in brief: as §1
Rattus norvegicus [7] = assay: Minimally effective dose for suppression of startle in rat fear-potentiated startle assay, p.o.; Range = 0.3-3.0 mg/kg; type: functional; details: po, read-out: MED
Rattus norvegicus [8] = assay: Duration of suppression of compound in rat fear-potentiated startle assay at an oral dose of 3.0 mg/kg; Range = 8-24 h; type: functional
[9] = target: Metabotropic glutamate receptor 2 (Homo sapiens, UniProt Q14416); assay: Inhibition of [3H]LY-341,495 binding to recombinant human mGlu2 receptors
Chain of Metabotropic glutamate receptor 2 (Homo sapiens, UniProt Q14416) (Q14416 whole entry): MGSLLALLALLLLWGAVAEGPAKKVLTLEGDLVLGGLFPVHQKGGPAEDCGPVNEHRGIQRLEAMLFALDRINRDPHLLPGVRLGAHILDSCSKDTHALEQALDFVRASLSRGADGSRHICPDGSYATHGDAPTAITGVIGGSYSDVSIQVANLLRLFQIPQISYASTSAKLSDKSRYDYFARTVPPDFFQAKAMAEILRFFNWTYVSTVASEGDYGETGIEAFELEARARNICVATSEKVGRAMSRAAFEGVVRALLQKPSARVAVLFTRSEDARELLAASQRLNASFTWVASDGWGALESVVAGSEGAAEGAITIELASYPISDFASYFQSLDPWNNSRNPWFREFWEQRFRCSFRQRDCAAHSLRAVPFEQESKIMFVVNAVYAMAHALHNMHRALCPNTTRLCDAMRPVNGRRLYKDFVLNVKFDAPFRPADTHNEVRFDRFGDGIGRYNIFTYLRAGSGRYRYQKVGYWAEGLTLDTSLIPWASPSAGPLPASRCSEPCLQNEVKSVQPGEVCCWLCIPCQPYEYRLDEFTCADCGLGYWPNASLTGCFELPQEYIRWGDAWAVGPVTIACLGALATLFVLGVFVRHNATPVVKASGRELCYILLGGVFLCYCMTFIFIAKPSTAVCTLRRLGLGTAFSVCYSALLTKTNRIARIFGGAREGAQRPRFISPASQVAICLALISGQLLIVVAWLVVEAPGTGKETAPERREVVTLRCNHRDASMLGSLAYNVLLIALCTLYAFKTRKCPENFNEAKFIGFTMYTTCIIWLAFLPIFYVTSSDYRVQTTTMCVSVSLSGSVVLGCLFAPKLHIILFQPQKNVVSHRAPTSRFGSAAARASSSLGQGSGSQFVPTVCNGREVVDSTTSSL

[10] = target: Metabotropic glutamate receptor 3 (Homo sapiens, UniProt Q14832); assay: Inhibition of [3H]LY-341,495 binding to recombinant human mGlu3 receptors
Chain of Metabotropic glutamate receptor 3 (Q14832 whole entry): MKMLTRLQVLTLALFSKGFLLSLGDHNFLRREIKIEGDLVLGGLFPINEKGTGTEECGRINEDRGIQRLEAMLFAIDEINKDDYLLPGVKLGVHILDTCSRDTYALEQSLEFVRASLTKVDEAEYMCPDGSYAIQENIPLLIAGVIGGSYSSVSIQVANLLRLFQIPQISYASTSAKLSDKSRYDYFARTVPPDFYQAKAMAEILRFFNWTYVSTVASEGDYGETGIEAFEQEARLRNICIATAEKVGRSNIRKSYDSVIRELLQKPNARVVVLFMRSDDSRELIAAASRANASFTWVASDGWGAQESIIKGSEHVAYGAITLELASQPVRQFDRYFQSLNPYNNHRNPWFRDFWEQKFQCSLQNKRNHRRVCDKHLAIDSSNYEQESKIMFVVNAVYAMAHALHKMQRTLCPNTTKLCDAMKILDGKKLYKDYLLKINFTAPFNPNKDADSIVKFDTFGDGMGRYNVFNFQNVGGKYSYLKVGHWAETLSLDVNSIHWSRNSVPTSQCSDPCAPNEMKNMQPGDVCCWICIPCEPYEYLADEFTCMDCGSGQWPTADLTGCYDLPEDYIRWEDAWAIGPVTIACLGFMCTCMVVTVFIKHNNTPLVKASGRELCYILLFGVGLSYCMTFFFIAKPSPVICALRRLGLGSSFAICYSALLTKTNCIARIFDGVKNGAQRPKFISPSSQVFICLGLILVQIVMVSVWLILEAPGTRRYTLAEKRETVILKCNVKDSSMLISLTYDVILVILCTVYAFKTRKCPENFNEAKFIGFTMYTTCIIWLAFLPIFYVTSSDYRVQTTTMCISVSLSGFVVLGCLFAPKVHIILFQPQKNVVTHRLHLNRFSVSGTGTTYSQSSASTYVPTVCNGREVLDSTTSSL

Rattus norvegicus [11] = assay: Onset of suppression of startle of compound in rat fear-potentiated startle assay at an oral dose of 3.0 mg/kg; type: functional
Rattus norvegicus [12] = assay: Onset of suppression of startle of compound in rat fear-potentiated startle assay at an oral dose of 0.01 and 0.1 mg/kg; type: functional
Method in brief: (§2)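 Fed rats dosed orally. Three-day protocol: day 1 baseline startle (30 × 120 dB), groups of n = 8. Day 2 conditioning: 10 light (5 s)–shock (0.5 mA, 500 ms) pairings. Day 3, 24 h later: 20 noise-alone and 20 light+noise trials. Compound given at set pretreatment times before testing. Diazepam 0.6 mg/kg ip, 30 min pre-test, as positive control. MED = lowest dose with p < 0.05 versus control.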

[13] = target: Metabotropic glutamate receptor 2 (Rattus norvegicus, UniProt P31421); assay: Inhibition of [3H]LY-341,495 binding to mGlu2 receptors of rat brain
Chain of Metabotropic glutamate receptor 2 (Rattus norvegicus, UniProt P31421) (P31421 whole entry): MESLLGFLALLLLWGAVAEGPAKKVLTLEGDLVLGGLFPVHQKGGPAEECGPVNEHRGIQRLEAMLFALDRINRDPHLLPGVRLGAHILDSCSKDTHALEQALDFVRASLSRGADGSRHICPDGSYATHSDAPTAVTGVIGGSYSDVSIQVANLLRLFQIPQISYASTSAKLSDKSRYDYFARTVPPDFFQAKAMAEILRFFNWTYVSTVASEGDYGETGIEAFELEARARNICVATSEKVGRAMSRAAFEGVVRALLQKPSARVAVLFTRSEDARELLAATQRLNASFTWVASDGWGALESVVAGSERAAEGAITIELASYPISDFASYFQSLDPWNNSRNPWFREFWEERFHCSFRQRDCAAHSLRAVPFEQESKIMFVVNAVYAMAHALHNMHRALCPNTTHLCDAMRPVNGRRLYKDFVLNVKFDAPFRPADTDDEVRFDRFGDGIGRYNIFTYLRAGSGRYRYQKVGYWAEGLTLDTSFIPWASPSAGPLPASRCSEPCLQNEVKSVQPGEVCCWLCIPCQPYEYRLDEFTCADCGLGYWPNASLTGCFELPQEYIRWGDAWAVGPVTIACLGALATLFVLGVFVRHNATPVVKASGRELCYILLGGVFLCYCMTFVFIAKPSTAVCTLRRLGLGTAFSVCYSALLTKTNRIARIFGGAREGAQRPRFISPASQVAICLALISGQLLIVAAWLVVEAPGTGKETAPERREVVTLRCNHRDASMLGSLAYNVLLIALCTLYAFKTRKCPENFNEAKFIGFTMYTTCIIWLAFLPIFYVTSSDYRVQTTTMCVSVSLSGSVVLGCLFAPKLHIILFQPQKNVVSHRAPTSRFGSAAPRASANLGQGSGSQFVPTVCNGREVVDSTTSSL

Rattus norvegicus [14] = assay: Minimally effective dose for suppression of startle in rat fear-potentiated startle assay, p.o.; type: functional; details: po, read-out: MED; method in brief: as §2
Rattus norvegicus [15] = assay: Duration of suppression of compound in rat fear-potentiated startle assay at an oral dose of 0.1 mg/kg; type: functional; method in brief: as §2
Rattus norvegicus [16] = assay: Duration of suppression of compound in rat fear-potentiated startle assay at an oral dose of 0.01 mg/kg; Range = 4-8 h; type: functional; method in brief: as §2

SMILES | Plasma concentration [1] | Plasma concentration [2] | Plasma concentration [3] | IC50 (Caco-2) | IC50 [4] | other results
N[C@@]1(C(=O)N[C@@H](Cc2ccc(O)cc2)C(=O)O)CC[C@H]2[C@H](C(=O)O)[C@H]21 | 30 ng/mL | 44 ng/mL | 124 ng/mL |  |  | 
N[C@@]1(C(=O)N[C@@H](Cc2ccccc2)C(=O)O)CC[C@H]2[C@H](C(=O)O)[C@H]21 | 20 ng/mL | 45 ng/mL | 10 ng/mL | 2680 µM | 1540 µM | AUC [5]: 11400 ng·h/mL
N[C@@]1(C(=O)N[C@@H](CO)C(=O)O)CC[C@H]2[C@H](C(=O)O)[C@H]21 | 36 ng/mL |  | 53 ng/mL |  |  | 
CC(C)C[C@H](NC(=O)[C@]1(N)CC[C@H]2[C@H](C(=O)O)[C@H]21)C(=O)O | 450 ng/mL | 798 ng/mL | 919 ng/mL | > 10000 µM | 620 µM | AUC [5]: 21300 ng·h/mL
CC(C)[C@H](NC(=O)[C@]1(N)CC[C@H]2[C@H](C(=O)O)[C@H]21)C(=O)O | 10 ng/mL | 17 ng/mL | 10 ng/mL |  |  | 
CSCC[C@H](NC(=O)[C@]1(N)CC[C@H]2[C@H](C(=O)O)[C@H]21)C(=O)O | 602 ng/mL | 808 ng/mL | 889 ng/mL |  |  | AUC [5]: 16600 ng·h/mL
N[C@@]1(C(=O)NCC(=O)O)CC[C@H]2[C@H](C(=O)O)[C@H]21 | 19 ng/mL |  |  |  |  | 
Cl.N[C@@H](Cc1ccc(O)cc1)C(=O)N[C@@]1(C(=O)O)CC[C@H]2[C@H](C(=O)O)[C@H]21 | 1915 ng/mL | 2163 ng/mL |  |  |  | 
Cl.O=C(O)[C@H]1[C@@H]2CC[C@@](NC(=O)[C@@H]3CCCN3)(C(=O)O)[C@@H]21 | 319 ng/mL | 455 ng/mL |  |  |  | Plasma concentration [6]: 670 ng/mL
N[C@@]1(C(=O)O)CC[C@H]2[C@H](C(=O)O)[C@H]21 |  |  |  | > 10000 µM | > 19000 µM | minimal effective dose (Rattus norvegicus [7]): 3 mg/kg; Duration (Rattus norvegicus [8]): 24 h; Ki [9]: 0.0847 µM; Ki [10]: 0.126 µM; Onset (Rattus norvegicus [11]): <=1 hr

Further lines, with some results ahead:

Plasma concentration [1] | Plasma concentration [2] | Plasma concentration [3] | IC50 (Caco-2) | IC50 [4] | SMILES | other results
18 ng/mL | 34 ng/mL | 20 ng/mL |  |  | CC[C@H](C)[C@H](NC(=O)[C@]1(N)CC[C@H]2[C@H](C(=O)O)[C@H]21)C(=O)O | 
2009 ng/mL | 1457 ng/mL | 2032 ng/mL |  |  | CC[C@H](C)[C@H](N)C(=O)N[C@@]1(C(=O)O)CC[C@H]2[C@H](C(=O)O)[C@H]21.Cl | 
44 ng/mL | 26 ng/mL | 55 ng/mL | 3050 µM | 1340 µM | CC(C)C[C@H](NC(=O)[C@]1(NC(=O)[C@H](C)N)CCC2C1[C@H]2C(=O)O)C(=O)O (stereo not given in full) | 
3620 ng/mL | 1554 ng/mL | 734 ng/mL | 7290 µM | 2880 µM | C[C@H](N)C(=O)N[C@@H](C)C(=O)N[C@@]1(C(=O)O)CC[C@H]2[C@H](C(=O)O)[C@H]21.Cl | 
1710 ng/mL | 2763 ng/mL | 1274 ng/mL | 420 µM | 520 µM | Cl.N[C@@H](Cc1ccccc1)C(=O)N[C@@]1(C(=O)O)CC[C@H]2[C@H](C(=O)O)[C@H]21 | AUC [5]: 194 ng·h/mL
74 ng/mL | 147 ng/mL | 246 ng/mL |  |  | Cl.NCCCC[C@H](N)C(=O)N[C@@]1(C(=O)O)CC[C@H]2[C@H](C(=O)O)[C@H]21 | 
4488 ng/mL | 4323 ng/mL | 1152 ng/mL | 5010 µM | 1430 µM | CC(C)C[C@H](N)C(=O)N[C@@]1(C(=O)O)CC[C@H]2[C@H](C(=O)O)[C@H]21.Cl | AUC [5]: 0 ng·h/mL
3720 ng/mL | 2107 ng/mL |  |  |  | CSCC[C@H](N)C(=O)N[C@@]1(C(=O)O)CC[C@H]2[C@H](C(=O)O)[C@H]21.Cl | 
81 ng/mL | 191 ng/mL | 525 ng/mL | > 10000 µM | 6660 µM | C[C@@H](N)C(=O)N[C@@]1(C(=O)O)CC[C@H]2[C@H](C(=O)O)[C@H]21.Cl | 
1707 ng/mL | 1992 ng/mL |  |  |  | Cl.NCC(=O)N[C@@]1(C(=O)O)CC[C@H]2[C@H](C(=O)O)[C@H]21 | 
1497 ng/mL | 1365 ng/mL |  |  |  | Cl.N[C@@H](CO)C(=O)N[C@@]1(C(=O)O)CC[C@H]2[C@H](C(=O)O)[C@H]21 | 
2387 ng/mL | 2124 ng/mL | 1136 ng/mL |  |  | CC(C)[C@H](N)C(=O)N[C@@]1(C(=O)O)CC[C@H]2[C@H](C(=O)O)[C@H]21.Cl | 
1478 ng/mL | 894 ng/mL | 877 ng/mL | 6310 µM | 1700 µM | CC(C)C[C@@H](N)C(=O)N[C@@]1(C(=O)O)CC[C@H]2[C@H](C(=O)O)[C@H]21.Cl | 
3732 ng/mL | 3381 ng/mL | 1770 ng/mL | 300 µM | 120 µM | C[C@H](N)C(=O)N[C@@]1(C(=O)O)CC[C@H]2[C@H](C(=O)O)[C@H]21.Cl [TALAGLUMETAD HYDROCHLORIDE] | Onset (Rattus norvegicus [12]): <=1 hr; Ki [13]: > 10 µM; minimal effective dose (Rattus norvegicus [14]): 0.01 mg/kg; Duration (Rattus norvegicus [15]): >=24 hr; Duration (Rattus norvegicus [16]): 8 h; Ki [9]: > 10 µM; Ki [10]: > 10 µM; AUC [5]: 0 ng·h/mL
